Laboratory results from ChEMBL document CHEMBL5034012, “Procainamide-SAHA Fused Inhibitors of hHDAC6 Tackle Multidrug-Resistant Malaria Parasites” (J Med Chem, 2021).
Activity calls are given as the source filed them. The calls are words filed in the database; no cut-off is given here.

Legend:
HL-60 = experiment: cells; assay type: functional, cell-based; conditions: Homo sapiens, HL-60, 72 h
Plasmodium falciparum [1] = experiment: Inhibition of Plasmodium falciparum DNMT activity using nuclear extract assessed as DNA methylation at 32 uM
Procedure, shortened: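 P. falciparum nuclear extracts tested at 32 µM compound, or the equivalent DMSO. DNA methylation activity normalized to the DMSO sample. Triplicates in two independent experiments.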

[2] = target: DNA (cytosine-5)-methyltransferase 3A (Homo sapiens) (UniProt Q9Y6K1); experiment: Inhibition of human DNMT3A methylation
Plasmodium falciparum [3] = experiment: Antiplasmodial activity against synchronized Plasmodium falciparum NF54 assessed as effect on ring stage parasite growth in intraerythrocytic development cycle at 3 times IC50 concentration measured upto 48 hrs of cell cycle by SYBR Green 1 assay; assay type: functional, organism-based; conditions: time hrs <=48
Plasmodium falciparum [4] = experiment: Inhibition of Plasmodium falciparum HDAC activity using nuclear extract assessed as inhibition of acetylation at 1 to 10 uM; conditions: dose 1-10 µM
Procedure, shortened: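 P. falciparum protein extract (3x10⁻³mg) incubated with compound and 43 µM Tosyl-Gly-Pro-Lys(Ac)-AMC. Buffer: 25mM Tris-HCl pH 8, 140mM NaCl, 3mM KCl, 1mM MgCl₂. Run 45 min at 37°C, then trypsin 15min at RT, then ethanol. Fluorescence read at ex 380/em 460nm. Normalized to DMSO. Duplicates in ≥2 independent experiments.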

DNA (cytosine-5)-methyltransferase 3A (Homo sapiens), sequence (Q9Y6K1 whole entry, looked up): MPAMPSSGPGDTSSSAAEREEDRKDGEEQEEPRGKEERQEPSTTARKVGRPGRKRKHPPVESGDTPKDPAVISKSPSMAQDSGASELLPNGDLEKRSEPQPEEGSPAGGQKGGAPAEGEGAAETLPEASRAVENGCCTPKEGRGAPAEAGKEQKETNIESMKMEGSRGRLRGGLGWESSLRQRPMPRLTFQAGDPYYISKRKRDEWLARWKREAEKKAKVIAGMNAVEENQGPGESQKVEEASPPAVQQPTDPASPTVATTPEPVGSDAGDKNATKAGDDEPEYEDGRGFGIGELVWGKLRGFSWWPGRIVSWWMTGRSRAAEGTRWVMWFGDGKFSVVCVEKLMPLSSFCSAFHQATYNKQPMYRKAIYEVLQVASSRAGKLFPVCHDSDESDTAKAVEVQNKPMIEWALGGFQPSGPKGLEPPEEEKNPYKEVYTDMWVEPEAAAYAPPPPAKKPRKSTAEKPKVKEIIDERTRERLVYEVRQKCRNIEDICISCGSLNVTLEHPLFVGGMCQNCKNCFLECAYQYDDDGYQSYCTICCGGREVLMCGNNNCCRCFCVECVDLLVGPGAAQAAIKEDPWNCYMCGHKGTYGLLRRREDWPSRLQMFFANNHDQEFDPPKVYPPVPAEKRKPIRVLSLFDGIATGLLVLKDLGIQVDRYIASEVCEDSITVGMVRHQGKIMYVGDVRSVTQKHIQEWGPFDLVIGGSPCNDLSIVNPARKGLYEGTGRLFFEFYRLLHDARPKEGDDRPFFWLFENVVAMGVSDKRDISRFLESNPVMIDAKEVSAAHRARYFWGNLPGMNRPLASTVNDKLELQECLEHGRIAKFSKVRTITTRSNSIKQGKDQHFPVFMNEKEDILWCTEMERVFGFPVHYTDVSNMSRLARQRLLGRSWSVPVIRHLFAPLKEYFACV

## O=C(CCCCCCC(=O)Nc1ccc(C(=O)NC2CCNCC2)cc1)NO
HL-60
  IC50: 100 µM

## CCN(CC)CCNC(=O)c1ccc(NC(=O)CCCCCCC(=O)NO)cc1
Plasmodium falciparum [1]
  Activity: inactive
[2]
  inhibition: inactive
Plasmodium falciparum [3]
  Activity: inactive
Plasmodium falciparum [4]
  Activity: Active
